Measured values reported in ChEMBL document CHEMBL1140174, “A copper(I)-catalyzed 1,2,3-triazole azide-alkyne click compound is a potent inhibitor of a multidrug-resistant HIV-1 protease variant” (J Med Chem, 2008).
The source made the active and inactive calls. The rule behind the calls is not given here.

Legend:
[1] = system: Human immunodeficiency virus 1; test: Antiviral activity against wild type HIV1 in human SupT1 cells assessed as viral LTR-driven luciferase activity using TZM-bl cells; type: functional, organism-based; conditions: Human immunodeficiency virus 1, SUP-T1
Procedure, shortened: (§1)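 SupT1 cells infected at MOI 0.001–0.005 and cultured with inhibitor at 1–4000 nM. On day 5–6, cell-free supernatant transferred to 10^4 TZM-bl cells carrying an HIV-1 LTR-driven luciferase reporter. Luciferase read by luminescence after 48 h. EC50 from nonlinear regression.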

[2] = system: Human immunodeficiency virus 1; test: Antiviral activity against wild type HIV1 in human SupT1 cells assessed as inhibition of viral replication measured at 6 days postinfection by p24 ELISA assay; type: functional, organism-based; conditions: Human immunodeficiency virus 1, SUP-T1, 144 h
Procedure, shortened: (§2)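 SupT1 cells (RPMI 1640, 10% FCS, 2mM L-glutamine, penicillin/streptomycin) infected with 10–100ng/mL p24 of virus at 37°C, washed, then cultured ± inhibitor at 1–4000 nM. Supernatant sampled every second day with media and inhibitor replenished. p24 measured by ELISA at 6 days post-infection, expressed as percentage of untreated cells; EC50 by nonlinear regression.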

[3] = system: Human immunodeficiency virus 1; test: Antiviral activity against multidrug-resistant HIV1 with protease V82A, M46I, F53L, V77I, L24I, L63P mutation in human SupT1 cells assessed as viral LTR-driven luciferase activity using TZM-bl cells; type: functional, organism-based; conditions: Human immunodeficiency virus 1, SUP-T1; procedure, shortened: as §1
[4] = system: Human immunodeficiency virus 1; test: Antiviral activity against multidrug-resistant HIV1 with protease V82A, M46I, F53L, V77I, L24I, L63P mutation in human SupT1 cells assessed as inhibition of viral replication measured at 6 days postinfection by p24 ELISA assay; type: functional, organism-based; conditions: Human immunodeficiency virus 1, SUP-T1, 144 h; procedure, shortened: as §2
[5] = Inhibition of multidrug-resistant HIV1 protease with V82A, M46I, F53L, V77I, L24I, L63P mutation; parameters: species or system Human immunodeficiency virus 1
Procedure, shortened: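 Fluorogenic cleavage assay with purified protease in 25mM MES pH 5.6, 200mM NaCl, 5% glycerol, 1mM DTT. Final concentrations 25nM enzyme, 30μM anthranilyl substrate H-2992, inhibitor 0.001–600μM. Reaction started by adding substrate in a prewarmed plate, read by fluorescence. IC50 by nonlinear regression of initial velocities; Ki from Cheng-Prusoff.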

[6] = system: Human immunodeficiency virus 1; test: Antiviral activity against multidrug-resistant HIV1 with protease V82A, M46I, […], V77I, L24I, L63P mutation in human SubT1 cells assessed as inhibition of viral replication at 250 nM measured at 6 days postinfection by p24 ELISA assay relative to control; type: functional
Procedure, shortened: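 SupT1 cells (RPMI 1640, 10% fetal calf serum, 2mM L-glutamine, penicillin/streptomycin) infected with 10–100ng/mL p24 of SupT1-grown virus at 37°C, washed, then resuspended in medium with or without inhibitor (1–4000 nM range). Supernatant sampled every second day with medium and inhibitor replenished. p24 quantified by ELISA 6 days post infection, expressed as percentage of untreated cells.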

[7] = system: Human immunodeficiency virus 1; test: Antiviral activity against wild type HIV1 in human SubT1 cells assessed as inhibition of viral replication at 250 nM measured at 6 days postinfection by p24 ELISA assay; type: functional, organism-based
Procedure, shortened: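 SupT1 cells (RPMI 1640, 10% fetal calf serum) were infected with wild-type HIV-1 (10–100ng/mL p24) at 37°C, washed, then cultured with inhibitor at 1–4000 nM. Every second day supernatant was sampled and medium plus inhibitor replaced. p24 was measured by ELISA 6 days post-infection and expressed as a percentage of untreated cells (relative p24).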

[8] = target: Protease (Human immunodeficiency virus 1, UniProt Q9YQ12); test: Inhibition of wild type HIV1 protease
Procedure, shortened: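 Purified HIV-1 protease (expression and purification described in earlier work) is preincubated with inhibitor in 25mM MES pH 5.6, 200mM NaCl, 5% glycerol, 1mM DTT in a prewarmed plate. Final concentrations: 25nM protease, 30µM fluorogenic anthranilyl substrate H-2992, 0.001–600µM inhibitor. Cleavage is read as fluorescence intensity. IC50 comes from nonlinear regression of initial velocities against inhibitor concentration, and Ki is calculated with the Cheng-Prusoff equation.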

Protease, sequence (Q9YQ12 whole entry): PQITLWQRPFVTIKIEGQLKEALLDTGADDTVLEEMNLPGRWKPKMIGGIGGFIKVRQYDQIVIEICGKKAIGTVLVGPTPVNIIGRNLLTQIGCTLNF

Row | SMILES | EC50 [1] | EC50 [2] | EC50 [3] | EC50 [4] | IC50 [5] | Ki [5] | fold change (FC) [6] | Activity [7] | IC50 [8] | Ki [8]
1 | CC(C)[C@H](NC(=O)[C@H](C)NC(=O)OCc1ccccc1)C(=O)N[C@@H](Cc1ccccc1)[C@@H](O)[C@H](O)[C@H](Cc1ccccc1)NC(=O)[C@@H](NC(=O)[C@H](C)NC(=O)OCc1ccccc1)C(C)C | 92 nM | 46 nM |  |  |  |  |  |  |  | 
2 | COc1ccc(S(=O)(=O)N(CC(C)C)C[C@@H](O)[C@H](Cc2ccccc2)n2cc(COC(=O)N[C@H]3c4ccccc4C[C@H]3O)nn2)cc1 | 86 nM | 30 nM | 260 nM | 55 nM | 15.7 nM | 7.1 nM | 20 | Active | 6 nM | 2.7 nM
